According to ChEMBL document CHEMBL1150362, “Synthesis and in vitro evaluation of a library of modified endomorphin 1 peptides” (Bioorg Med Chem, 2008):
*1 amine or outer side, *2 acyl side, *3 side chain or, on linkers, in order; H or OH if unused. Where a SMILES comes first, the peptide text is derived from it. [ ]: non-standard residue; d: D form. The star is where a group is joined. ξ: configuration not given here. NH(β-D-Glc) = OC[C@H]1O[C@@H](N*)[C@H](O)[C@@H](O)[C@@H]1O; X1 = NC(=O)[C@H]1O[C@@H](N*)[C@H](O)[C@@H](O)[C@@H]1O; ξGly(nC16H33) = CCCCCCCCCCCCCCCCC(N)C(=O)O; Dmt = Cc1cc(O)cc(C)c1C[C@H](N)C(=O)O; ξGly(decyl) = CCCCCCCCCCC(N)C(=O)O; Suc = O=C(CCC(=O)[*:2])[*:1]; ξAoc(2) = CCCCCCC(N)C(=O)O

Key:
[1] = (§1) Apparent permeability from apical to basolateral side of the human Caco-2 membrane; assay type: ADME, cell-based
Mu-type opioid receptor [2] = molecular target: T1, Mu-type opioid receptor (Homo sapiens, UniProt P35372); experiment: Agonist activity at mu opioid receptor in human SHSY5Y cells assessed as inhibition of forskolin-stimulated cAMP production at 100 nM; assay type: functional, cell-based; parameters: scale not given: the % may be the effect or the level left; settings: SH-SY5Y
In short: (§2)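 SH-SY5Y cells (endogenous mu and delta opioid receptors, passages 10-20) grown in 96-well plates to 80% confluence. Peptides applied in DMEM with 30 μM forskolin for 30 min at 37°C. Lysed cells read by cAMP enzyme immunoassay (TMB, 450 nm) against a 0-3.2 pmol standard curve, expressed relative to the maximal forskolin response. Three experiments in triplicate; IC50 from concentration-response curves.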

Rattus norvegicus = species on record: Rattus norvegicus; experiment: Selectivity for rat mu opioid receptor over rat delta opioid receptor
In short: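 Ratio Kiδ/Kiμ, with both Ki values from competitive displacement binding on prepared rat brain P2 synaptosome membranes. The μ site was labelled with [3H]DAMGO. Ki values are given as mean ± SE, n = 3-4.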

Mu-type opioid receptor [3] = molecular target: T1, Mu-type opioid receptor; experiment: Displacement of [3H]DAMGO from mu opioid receptor in human SHSY5Y cells; assay type: cell-based, SH-SY5Y
In short: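 Intact SH-SY5Y cells in 24-well plates were pre-incubated in binding buffer (50 mM Tris pH 7.4, 2% BSA). Incubated with 100 pM [3H]DAMGO plus unlabelled competitor (7 concentrations, 10 pM-1 μM) for 60 min at 37°C. Nonspecific binding defined with 1 μM DAMGO. Cells washed, dissolved in 1 M NaOH and counted by scintillation. Triplicates on at least three plates; Ki from one-site competition fits.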

Mu-type opioid receptor [4] = molecular target: Mu-type opioid receptor (Rattus norvegicus, UniProt P33535); experiment: Displacement of [3H]DAMGO from mu opioid receptor in rat brain membrane; assay type: cell membranes
[5] = molecular target: Delta-type opioid receptor (Rattus norvegicus, UniProt P33533); experiment: Displacement of […] from delta opioid receptor in rat brain membrane; assay type: cell membranes
[6] = (§3) Metabolic stability assessed as half life in human Caco-2 cell homogenate; assay type: ADME, Colon; settings: Caco-2 cell homogenate
Mu-type opioid receptor [7] = molecular target: T1, Mu-type opioid receptor; experiment: Agonist activity at mu opioid receptor in human SHSY5Y cells assessed as inhibition of forskolin-stimulated cAMP production; assay type: functional, cell-based, SH-SY5Y; in short: as §2
Caco-2 [8] = experiment: as §3; assay type: ADME, Colon; settings: Caco-2
Caco-2 [9] = experiment: as §1; assay type: ADME, cell-based

T1 sequence (P35372 whole entry): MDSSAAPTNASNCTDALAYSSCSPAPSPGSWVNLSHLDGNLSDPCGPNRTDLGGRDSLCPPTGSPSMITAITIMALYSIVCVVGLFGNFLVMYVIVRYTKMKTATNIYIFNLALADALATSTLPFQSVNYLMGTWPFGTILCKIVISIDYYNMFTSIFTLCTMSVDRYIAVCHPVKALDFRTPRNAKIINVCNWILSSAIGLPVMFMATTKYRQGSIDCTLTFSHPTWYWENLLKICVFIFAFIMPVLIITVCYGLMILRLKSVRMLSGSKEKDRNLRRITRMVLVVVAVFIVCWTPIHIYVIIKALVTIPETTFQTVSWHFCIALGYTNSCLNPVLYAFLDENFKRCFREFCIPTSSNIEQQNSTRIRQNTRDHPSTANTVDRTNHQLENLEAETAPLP
Chain of Delta-type opioid receptor (P33533 whole entry): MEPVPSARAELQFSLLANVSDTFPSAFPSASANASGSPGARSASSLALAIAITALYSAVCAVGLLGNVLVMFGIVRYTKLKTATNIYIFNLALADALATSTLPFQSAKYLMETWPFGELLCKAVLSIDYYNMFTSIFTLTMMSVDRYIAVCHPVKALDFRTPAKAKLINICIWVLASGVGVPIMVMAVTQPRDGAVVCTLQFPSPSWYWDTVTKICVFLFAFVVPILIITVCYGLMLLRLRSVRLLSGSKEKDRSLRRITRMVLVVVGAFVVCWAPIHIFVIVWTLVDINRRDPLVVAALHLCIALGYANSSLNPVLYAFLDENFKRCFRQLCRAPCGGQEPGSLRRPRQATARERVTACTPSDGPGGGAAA
Chain of Mu-type opioid receptor (Rattus norvegicus, UniProt P33535) (P33535 whole entry): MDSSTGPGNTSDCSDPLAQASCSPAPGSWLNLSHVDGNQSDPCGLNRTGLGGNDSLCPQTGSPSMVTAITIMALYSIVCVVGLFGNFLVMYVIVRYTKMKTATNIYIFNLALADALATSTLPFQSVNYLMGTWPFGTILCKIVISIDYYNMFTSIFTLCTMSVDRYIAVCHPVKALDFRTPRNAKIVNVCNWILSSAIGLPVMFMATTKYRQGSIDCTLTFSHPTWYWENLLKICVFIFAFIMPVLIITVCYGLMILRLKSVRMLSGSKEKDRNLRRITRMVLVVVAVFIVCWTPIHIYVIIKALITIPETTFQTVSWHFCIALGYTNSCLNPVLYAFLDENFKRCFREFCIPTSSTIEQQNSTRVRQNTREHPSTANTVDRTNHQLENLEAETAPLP

Row | SMILES | Papp A→B [1] [×10⁻⁶ cm/s] | Activity (Mu-type opioid receptor [2]) [%] | Ki (Mu-type opioid receptor [3]) [nM] | half-life [6] [min] | also measured
1 | CCCCCCCCCCC(N)C(=O)N[C@@H](Cc1ccc(O)cc1)C(=O)N1CCC[C@H]1C(=O)N[C@@H](Cc1c[nH]c2ccccc12)C(=O)N[C@@H](Cc1ccccc1)C(N)=O (stereo partly drawn) (H-[ξGly(decyl)]YPWF-NH2) | 1.24 | 55.4 | 15.4 |  | Ratio Ki (Rattus norvegicus): 56; Ki (Mu-type opioid receptor [4]): 14.8 nM; Ki [5]: 836 nM
2 | Cc1cc(O)cc(C)c1C[C@H](N)C(=O)N1CCC[C@H]1C(=O)N[C@@H](Cc1c[nH]c2ccccc12)C(=O)N[C@@H](Cc1ccccc1)C(N)=O (stereo in doubt; 13) [listing 1 of 2 here] |  |  |  |  | Ratio Ki (Rattus norvegicus): 75
3 | CCCCCC[C@H](N)C(=O)N[C@@H](Cc1ccc(O)cc1)C(=O)N1CCC[C@H]1C(=O)N[C@@H](Cc1c[nH]c2ccccc12)C(=O)N[C@@H](Cc1ccccc1)C(N)=O |  |  | 3.02 | 23.8 | 
4 | NC(=O)[C@H](Cc1ccccc1)NC(=O)[C@H](Cc1c[nH]c2ccccc12)NC(=O)[C@@H]1CCCN1C(=O)[C@@H](N)Cc1ccc(O)cc1 [ENDOMORPHIN-1] | 0.447 |  |  |  | 
5 | NC(=O)[C@H](Cc1ccccc1)NC(=O)[C@H](Cc1c[nH]c2ccccc12)NC(=O)[C@@H]1CCCN1C(=O)[C@H](Cc1ccc(O)cc1)NC(=O)CCC(=O)N[C@@H]1O[C@H](CO)[C@@H](O)[C@H](O)[C@H]1O | 0.545 |  | 115 | 38 | Ratio Ki (Rattus norvegicus): 55; Ki (Mu-type opioid receptor [4]): 115 nM; Ki [5]: 6320 nM
6 | CCCCCCC(NC(=O)[C@H](Cc1ccccc1)NC(=O)[C@H](Cc1c[nH]c2ccccc12)NC(=O)[C@@H]1CCCN1C(=O)[C@@H](N)Cc1ccc(O)cc1)C(N)=O (stereo partly drawn) (H-YPWF[ξAoc(2)]-NH2) | 0.823 | 15.9 | 121 | 3.5 | 
7 | CCCCCCC(N)C(=O)N[C@@H](Cc1ccc(O)cc1)C(=O)N1CCC[C@H]1C(=O)N[C@@H](Cc1c[nH]c2ccccc12)C(=O)N[C@@H](Cc1ccccc1)C(=O)N[C@@H]1O[C@H](C(N)=O)[C@@H](O)[C@H](O)[C@H]1O (stereo partly drawn) (H-[ξAoc(2)]YPWF-X1) | 1.62 | 36.2 | 148 | 75 | 
8 | CCCCCCC(N)C(=O)N[C@@H](Cc1ccc(O)cc1)C(=O)N1CCC[C@H]1C(=O)N[C@@H](Cc1c[nH]c2ccccc12)C(=O)N[C@@H](Cc1ccccc1)C(N)=O (stereo partly drawn) | 3.54 | 65.4 | 2.15 | 23.2 | Ratio Ki (Rattus norvegicus): 614; IC50 (Mu-type opioid receptor [7]): 26.3 nM; Ki (Mu-type opioid receptor [4]): 2.86 nM; Ki [5]: 1760 nM
9 | CCCCCCCCCCC(NC(=O)[C@H](Cc1ccccc1)NC(=O)[C@H](Cc1c[nH]c2ccccc12)NC(=O)[C@@H]1CCCN1C(=O)[C@@H](N)Cc1ccc(O)cc1)C(N)=O (stereo partly drawn) (H-YPWF[ξGly(decyl)]-NH2) | 0.416 |  |  |  | 
10 | CCCCCCCCCCCCCCCCC(N)C(=O)N[C@@H](Cc1ccc(O)cc1)C(=O)N1CCC[C@H]1C(=O)N[C@@H](Cc1c[nH]c2ccccc12)C(=O)N[C@@H](Cc1ccccc1)C(N)=O (stereo partly drawn) (H-[ξGly(nC16H33)]YPWF-NH2) |  | 48.4 |  |  | 
11 | CCCCCCC(N)C(=O)N[C@@H](Cc1c(C)cc(O)cc1C)C(=O)N1CCC[C@H]1C(=O)N[C@@H](Cc1c[nH]c2ccccc12)C(=O)N[C@@H](Cc1ccccc1)C(N)=O (stereo partly drawn) (H-[ξAoc(2)][Dmt]PWF-NH2) |  | 84.3 | 0.081 |  | IC50 (Mu-type opioid receptor [7]): 0.32 nM
12 | Cc1cc(O)cc(C)c1C[C@H](N)C(=O)N1CCC[C@H]1C(=O)N[C@@H](Cc1c[nH]c2ccccc12)C(=O)N[C@@H](Cc1ccccc1)C(N)=O (stereo in doubt) |  |  |  |  | t1/2 (Caco-2 [8]): 5 min; Papp (Caco-2 [9]): 0.196 ×10⁻⁷ cm/s
13 | Cc1cc(O)cc(C)c1C[C@H](N)C(=O)N1CCC[C@H]1C(=O)N[C@@H](Cc1c[nH]c2ccccc12)C(=O)N[C@@H](Cc1ccccc1)C(N)=O (stereo in doubt; 13) [listing 2 of 2 here] |  |  | 0.059 |  | t1/2 (Caco-2 [8]): 13.5 min; Papp (Caco-2 [9]): 5.04 ×10⁻⁷ cm/s; IC50 (Mu-type opioid receptor [7]): 0.43 nM; Ki (Mu-type opioid receptor [4]): 0.067 nM; Ki [5]: 5 nM
14 | NC(=O)[C@H]1O[C@@H](NC(=O)[C@H](Cc2ccccc2)NC(=O)[C@H](Cc2c[nH]c3ccccc23)NC(=O)[C@@H]2CCCN2C(=O)[C@@H](N)Cc2ccc(O)cc2)[C@H](O)[C@@H](O)[C@@H]1O |  | 31.5 | 151 | 4.3 | 
15 | CCCCCC[C@@H](N)C(=O)N[C@@H](Cc1ccc(O)cc1)C(=O)N1CCC[C@H]1C(=O)N[C@@H](Cc1c[nH]c2ccccc12)C(=O)N[C@@H](Cc1ccccc1)C(N)=O |  |  | 2.92 | 23.8 | 
16 | CCCCCCC(NC(=O)[C@H](Cc1ccccc1)NC(=O)[C@H](Cc1c[nH]c2ccccc12)NC(=O)[C@@H]1CCCN1C(=O)[C@H](Cc1ccc(O)cc1)NC(=O)CCC(=O)N[C@@H]1O[C@H](CO)[C@@H](O)[C@H](O)[C@H]1O)C(N)=O (stereo partly drawn) ({NH(β-D-Glc)-Suc}-YPWF[ξAoc(2)]-NH2) | 1.14 |  | 266 | 33 | 
